Data as given in ChEMBL document CHEMBL1165950, “Design and synthesis of new potent anticancer pyrazoles with high FLT3 kinase inhibitory selectivity” (Bioorg Med Chem, 2010).

Tests used:
Type in all cases: functional
OVCAR-8 [1] = assay: Cytotoxicity against human OVCAR8 cells assessed as cell growth at 10 uM; conditions: read-out: Activity
How it was run: (§1)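 NCI-60 screen: cells grown in RPMI 1640 with 5% FBS and 2 mM L-glutamine, plated at 5000–40,000 cells/well according to doubling time, and preincubated 24 h at 37 °C, 5% CO2. The single 10 µM dose (DMSO stock) was added, then incubated 48 h. Cells were TCA-fixed and stained with 0.4% SRB, read at 515 nm, and growth % calculated against time-zero and control plates.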

786-0 = assay: Cytotoxicity against human 786-0 cells assessed as cell growth at 10 uM; conditions: read-out: Activity
How it was run: (§2)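 Single-dose NCI-60 screen at 10 µM. Cells were grown in RPMI 1640 with 5% FBS and 2 mM L-glutamine, then treated for 48 h at 37 °C. Protein was measured by SRB staining with absorbance at 515 nm. Percentage growth was recorded, and inhibition percentage was calculated as 100 minus growth percentage.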

OVCAR-8 [2] = assay: Cytotoxicity against human OVCAR8 cells assessed as cell growth at 10 uM after 48 hrs by sulforhodamine B assay; conditions: OVCAR-8, 48 h, read-out: Activity
HOP-62 = assay: Growth inhibition of human HOP62 cells after 48 hrs by sulforhodamine B assay; conditions: HOP-62, 48 h
How it was run: (§3)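 NCI 60-cell screen, five-dose mode. Cells grown in RPMI 1640 with 5% FBS and 2 mM L-glutamine and plated at 5000-40,000 cells/well according to doubling time. After 24 h preincubation, a Tz plate was TCA-fixed. Five concentrations (10-fold or 1/2 log dilutions) were applied for 48 h at 37 °C. SRB staining read at 515 nm. IC50 taken from [(Ti-Tz)/(C-Tz)]×100 = 50.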

SF-268 = assay: Growth inhibition of human SF268 cells after 48 hrs by sulforhodamine B assay; conditions: SF-268, 48 h; for CC50: read-out: LC50 (the source's name); how it was run: as §3
COLO 205 [3] = assay: Growth inhibition of human COLO205 cells after 48 hrs by sulforhodamine B assay; conditions: COLO 205, 48 h; for CC50: read-out: LC50 (the source's name)
How it was run: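 NCI five-dose SRB assay in RPMI 1640 with 5% FBS and 2 mM L-glutamine. Cells were preincubated 24 h, then exposed 48 h at 37 °C to five concentrations (10-fold or half-log serial dilutions from DMSO stocks). TCA fixation, SRB staining, and absorbance at 515 nm followed. IC50 was taken where [(Ti−Tz)/(C−Tz)]×100 = 50, with Tz as time-zero cell density.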

Malme-3M = assay: Cytotoxicity against human MALME-3M cells assessed as cell growth at 100 nM after 48 hrs by sulforhodamine B assay; conditions: read-out: Activity
U-251 [4] = assay: Growth inhibition of human U251 cells after 48 hrs by sulforhodamine B assay; conditions: U-251, 48 h; for CC50: read-out: LC50 (the source's name); how it was run: as §3
SR = assay: Cytotoxicity against human SR cells assessed as cell growth at 10 uM after 48 hrs by sulforhodamine B assay; conditions: read-out: Activity
NCI/ADR-RES = assay: Cytotoxicity against human NCI/ADR-RES cells assessed as cell growth at 10 uM; conditions: read-out: Activity; how it was run: as §1
RXF 393 = assay: Cytotoxicity against human RXF393 cells assessed as cell growth at 0.01 uM after 48 hrs by sulforhodamine B assay; conditions: RXF 393, 48 h, read-out: Activity
UACC-257 = assay: Cytotoxicity against human UACC257 cells assessed as cell growth at 0.001 uM after 48 hrs by sulforhodamine B assay; conditions: UACC-257, 48 h, read-out: Activity
UACC-62 = assay: Cytotoxicity against human UACC62 cells assessed as cell growth at 0.01 uM after 48 hrs by sulforhodamine B assay; conditions: UACC-62, 48 h, read-out: Activity
A549 = assay: Cytotoxicity against human A549 cells assessed as cell growth at 1 uM after 48 hrs by sulforhodamine B assay; conditions: A549, 48 h, read-out: Activity
How it was run: (§4)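 NCI-60 five-dose screen. Cells were grown in RPMI 1640 with 5% FBS and 2 mM L-glutamine, plated at 5000–40,000 cells/well and preincubated for 24 h. Time-zero plates were TCA-fixed. DMSO-solubilized drug was added at five concentrations (10-fold or ½-log serial dilutions) for 48 h at 37 °C, 5% CO2. Cells were TCA-fixed, stained with 0.4% SRB and read at 515 nm. Percent growth used time-zero, control and test absorbances.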

HCC 2998 = assay: Cytotoxicity against human HCC2998 cells assessed as cell growth at 0.01 uM after 48 hrs by sulforhodamine B assay; conditions: HCC 2998, 48 h, read-out: Activity
CCRF-CEM = assay: Cytotoxicity against human CCRF-CEM cells assessed as cell growth at 0.01 uM after 48 hrs by sulforhodamine B assay; conditions: read-out: Activity; how it was run: as §4
HCT-116 = assay: Cytotoxicity against human HCT116 cells assessed as cell growth at 0.01 uM after 48 hrs by sulforhodamine B assay; conditions: HCT-116, 48 h, read-out: Activity
SNB-75 = assay: Cytotoxicity against human SNB75 cells assessed as cell growth at 0.001 uM after 48 hrs by sulforhodamine B assay; conditions: SNB-75, 48 h, read-out: Activity
SK-OV-3 = assay: Growth inhibition of human SKOV3 cells after 48 hrs by sulforhodamine B assay; conditions: SK-OV-3, 48 h; for CC50: read-out: LC50 (the source's name); how it was run: as §3
K562 = assay: Cytotoxicity against human K562 cells assessed as cell growth at 10 uM; conditions: read-out: Activity; how it was run: as §2
A498 = assay: Cytotoxicity against human A498 cells assessed as cell growth at 100 nM after 48 hrs by sulforhodamine B assay; conditions: A498, 48 h, read-out: Activity; how it was run: as §4
OVCAR-5 = assay: Cytotoxicity against human OVCAR5 cells assessed as cell growth at 0.001 uM after 48 hrs by sulforhodamine B assay; conditions: OVCAR-5, 48 h, read-out: Activity
U-251 [5] = assay: Cytotoxicity against human U251 cells assessed as cell growth at 0.01 uM after 48 hrs by sulforhodamine B assay; conditions: U-251, 48 h, read-out: Activity
SNB-19 = assay: Cytotoxicity against human SNB19 cells assessed as cell growth at 10 uM after 48 hrs by sulforhodamine B assay; conditions: SNB-19, 48 h, read-out: Activity
SK-MEL-5 = assay: Cytotoxicity against human SK-MEL-5 cells assessed as cell growth at 0.001 uM after 48 hrs by sulforhodamine B assay; conditions: SK-MEL-5, 48 h, read-out: Activity
SF-295 = assay: Cytotoxicity against human SF295 cells assessed as cell growth at 1 uM after 48 hrs by sulforhodamine B assay; conditions: SF-295, 48 h, read-out: Activity
COLO 205 [6] = assay: Cytotoxicity against human COLO205 cells assessed as cell growth at 0.001 uM after 48 hrs by sulforhodamine B assay; conditions: COLO 205, 48 h, read-out: Activity; how it was run: as §4

COc1cc(C)cc(-c2c(-c3ccnc(-c4ccc(C(C)=O)cc4)c3)cnn2CC#N)c1 showed a growth at 10 µM (OVCAR-8 [1]) of 80.1%, a growth at 10 µM (786-0) of 67.2% and a growth at 10 µM (OVCAR-8 [2]) of 10%. It also gave a GI50 (HOP-62) of 3.35 µM, an LC50 (50% lethal concentration) (HOP-62) greater than 100 µM and a TGI (HOP-62) greater than 100 µM. The GI50 (SF-268) was 3.14 µM, the TGI (SF-268) was greater than 100 µM and the CC50 (SF-268) was greater than 100 µM. For the same compound, the GI50 (COLO 205 [3]) was 1.95 µM, the TGI (COLO 205 [3]) was 3.7 µM and the CC50 (COLO 205 [3]) was 7.02 µM. The growth at 0.1 µM (Malme-3M) was 97%, the GI50 (U-251 [4]) was 2.89 µM and the TGI (U-251 [4]) was greater than 100 µM. It also gave a CC50 (U-251 [4]) greater than 100 µM, a growth at 10 µM (SR) of 28% and a growth at 10 µM (NCI/ADR-RES) of 60.1%. The growth at 0.01 µM (RXF 393) was 101%, the growth at 0.001 µM (UACC-257) was 95% and the growth at 0.01 µM (UACC-62) was 88%. It also gave a growth at 1 µM (A549) of 25%, a growth at 0.01 µM (HCC 2998) of 98% and a growth at 0.01 µM (CCRF-CEM) of 93%. The growth at 0.01 µM (HCT-116) was 91%, the growth at 0.001 µM (SNB-75) was 80% and the GI50 (SK-OV-3) was 4.22 µM. For the same compound, the TGI (SK-OV-3) was greater than 100 µM, the CC50 (SK-OV-3) was greater than 100 µM and the growth at 10 µM (K562) was 30.1%. It also gave a growth at 0.1 µM (A498) of 65%, a growth at 0.001 µM (OVCAR-5) of 85% and a growth at 0.01 µM (U-251 [5]) of 89%. The growth at 10 µM (SNB-19) was 66%, the growth at 0.001 µM (SK-MEL-5) was 95% and the growth at 1 µM (SF-295) was 39%. It also gave a growth at 0.001 µM (COLO 205 [6]) of 109%.
With Cc1cc(O)cc(-c2nn(CC#N)cc2-c2ccnc(-c3ccc(Oc4ccccc4)cc3)c2)c1 the growth at 10 µM (OVCAR-8 [1]) was 37.2%, the growth at 10 µM (786-0) was 58.1% and the growth at 10 µM (OVCAR-8 [2]) was -88%. For the same compound, the GI50 (HOP-62) was 1.17 µM, the LC50 (50% lethal concentration) (HOP-62) was 52.3 µM and the TGI (HOP-62) was 24.7 µM. It also gave a GI50 (SF-268) of 3.96 µM, a TGI (SF-268) of 15.5 µM and a CC50 (SF-268) of 41.4 µM. It also gave a GI50 (COLO 205 [3]) of 1.8 µM, a TGI (COLO 205 [3]) of 3.26 µM and a CC50 (COLO 205 [3]) of 5.9 µM. For the same compound, the growth at 0.1 µM (Malme-3M) was 93%, the GI50 (U-251 [4]) was 1.61 µM and the TGI (U-251 [4]) was 2.99 µM. The CC50 (U-251 [4]) was 5.56 µM, the growth at 10 µM (SR) was -12% and the growth at 10 µM (NCI/ADR-RES) was 37.9%. For the same compound, the growth at 0.01 µM (RXF 393) was 90%, the growth at 0.001 µM (UACC-257) was 95% and the growth at 0.01 µM (UACC-62) was 84%. The growth at 1 µM (A549) was -37%, the growth at 0.01 µM (HCC 2998) was 89% and the growth at 0.01 µM (CCRF-CEM) was 93%. The growth at 0.01 µM (HCT-116) was 94%, the growth at 0.001 µM (SNB-75) was 86% and the GI50 (SK-OV-3) was 1.2 µM. The TGI (SK-OV-3) was 24.4 µM, the CC50 (SK-OV-3) was 49.6 µM and the growth at 10 µM (K562) was 15%. For the same compound, the growth at 0.1 µM (A498) was 84%, the growth at 0.001 µM (OVCAR-5) was 72% and the growth at 0.01 µM (U-251 [5]) was 92%. For the same compound, the growth at 10 µM (SNB-19) was -93%, the growth at 0.001 µM (SK-MEL-5) was 93% and the growth at 1 µM (SF-295) was 30%. For the same compound, the growth at 0.001 µM (COLO 205 [6]) was 107%.
